Experimental data as given in ChEMBL document CHEMBL4118209, “Development of autotaxin inhibitors: A series of zinc binding triazoles” (Bioorg Med Chem Lett, 2018).
≈ marks a conversion by molar mass, not a printed value. Each block holds one molecule with its values, some of them ahead of it.

Experiments:
[1] = Oral bioavailability in Lewis rat at 1 to 100 mg/kg dosed via gavage after 1.25 to 24 hrs; format: ADME, organism-based; details: in vivo
[2] = Equilibrium solubility of compound at pH 6.8 by high-throughput screening method; details: buffer
[3] = target: T1, Voltage-gated inwardly rectifying potassium channel KCNH2 (Homo sapiens, UniProt Q12809); test: Displacement of [3H]dofetilide from human ERG expressed in HEK293 cells after 45 mins by scintillation counting method
[4] = Permeability assessed as drug absorption at 50 ug/ml after 5 hrs by PAMPA; details: at 50 µg/mL
Autotaxin [5] = target: T2, Autotaxin (Homo sapiens, UniProt Q13822); test: Inhibition of ATX (unknown origin) assessed as decrease in choline release
[6] = Intrinsic clearance in Sprague-Dawley rat liver microsomes at 1 uM by HPLC analysis; format: ADME, microsome; details: read-out: CLH
[7] = Fraction unbound in human plasma at 5 uM after 2 to 6 hrs by rapid equilibrium dialysis method; format: ADME, cell-free
[8] = target: T1, Voltage-gated inwardly rectifying potassium channel KCNH2; test: Inhibition of human ERG expressed in CHO-K1 cells at -90 mV holding potential by Qpatch clamp assay
[9] = Half life in Sprague-Dawley rat at 1 mg/kg, iv; format: ADME, organism-based; details: in vivo
[10] = Clearance in Sprague-Dawley rat at 1 mg/kg, iv; format: ADME, organism-based; details: in vivo
[11] = Volume of distribution at steady state in Sprague-Dawley rat at 1 mg/kg, iv; format: ADME, organism-based; details: in vivo, read-out: Vdss
Rattus norvegicus [12] = test: AUC (0 to infinity) in Sprague-Dawley rat at 10 mg/kg, po; format: ADME, organism-based; design: dose 10 mg/kg, time infinity, route oral; details: in vivo
[13] = Cmax in Sprague-Dawley rat at 10 mg/kg, po; format: ADME, organism-based; design: dose 10 mg/kg, route oral; details: in vivo
[14] = Tmax in Sprague-Dawley rat at 10 mg/kg, po; format: ADME, organism-based; details: in vivo
[15] = Oral bioavailability in Sprague-Dawley rat at 10 mg/kg; format: ADME, organism-based; details: in vivo
Autotaxin [16] = target: T2, Autotaxin; test: Inhibition of ATX in human serum assessed as reduction in LPA 18:1 levels after 3 hrs by LC-MS/MS analysis
In short: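 Human serum was cleared of coagulated blood by centrifugation (2100g, 10 min, room temperature) and stored at −80 °C. It was incubated with compound (0.5 nM–10 μM) with shaking at 37 °C for 3 h. LPA was extracted into methanol with 30 mM citric acid and LPA 17:0 internal standard (0.5 µM), then quantified by LC-MS/MS (negative-ion MRM). IC50 was obtained by non-linear regression.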

Rattus norvegicus [17] = test: In vivo inhibition of ATX in Sprague-Dawley rat assessed as reduction in LPA 16:0 levels in serum at 0.3 mg/kg, po measured over 24 hrs by LCMS analysis relative to control; format: functional
In short: (§1)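 Male Sprague-Dawley rats (n = 6 per group) were given compound or vehicle (0.5% methyl cellulose:0.5% Tween80) orally at 5 ml/kg. Tail-vein blood was taken at various times without anticoagulant, held 30 min at room temperature, and spun at 700g for 10 min. Serum was stored at −80 °C. LPA isoforms were measured by LC-MS/MS, and PK/PD was assessed with a link model.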

Rattus norvegicus [18] = test: In vivo inhibition of ATX in Sprague-Dawley rat assessed as reduction in LPA 18:0 levels in serum at 0.3 mg/kg, po measured over 24 hrs by LCMS analysis relative to control; format: functional; in short: as §1
Rattus norvegicus [19] = test: In vivo inhibition of ATX in Sprague-Dawley rat assessed as reduction in LPA 18:1 levels in serum at 0.3 mg/kg, po measured over 24 hrs by LCMS analysis relative to control; format: functional; in short: as §1
Rattus norvegicus [20] = test: In vivo inhibition of ATX in Sprague-Dawley rat assessed as reduction in LPA 24:4 levels in serum at 0.3 mg/kg, po measured over 24 hrs by LCMS analysis relative to control; format: functional; details: in the assay text read “LPA 20:4” for “LPA 24:4”; in short: as §1
Rattus norvegicus [21] = test: In vivo inhibition of ATX in po dosed Sprague-Dawley rat assessed as reduction in LPA 16:0 levels in serum measured over 24 hrs by LCMS analysis; format: functional, organism-based; in short: as §1
Rattus norvegicus [22] = test: In vivo inhibition of ATX in po dosed Sprague-Dawley rat assessed as reduction in LPA 18:0 levels in serum measured over 24 hrs by LCMS analysis; format: functional, organism-based; in short: as §1
Rattus norvegicus [23] = test: In vivo inhibition of ATX in po dosed Sprague-Dawley rat assessed as reduction in LPA 18:1 levels in serum measured over 24 hrs by LCMS analysis; format: functional, organism-based; in short: as §1
Rattus norvegicus [24] = test: In vivo inhibition of ATX in po dosed Sprague-Dawley rat assessed as reduction in LPA 24:4 levels in serum measured over 24 hrs by LCMS analysis; format: functional, organism-based; details: in the assay text read “LPA 20:4” for “LPA 24:4”; in short: as §1
[25] = Fraction unbound in rat plasma at 5 uM after 2 to 6 hrs by rapid equilibrium dialysis method; format: ADME, cell-free
[26] = Intrinsic clearance in human liver microsomes at 1 uM by HPLC analysis; format: ADME, microsome; details: read-out: CLH
[27] = Thermodynamic solubility in FeSSIF; format: physicochemical; details: read-out: Therm_solubility

T1 sequence (Q12809 whole entry): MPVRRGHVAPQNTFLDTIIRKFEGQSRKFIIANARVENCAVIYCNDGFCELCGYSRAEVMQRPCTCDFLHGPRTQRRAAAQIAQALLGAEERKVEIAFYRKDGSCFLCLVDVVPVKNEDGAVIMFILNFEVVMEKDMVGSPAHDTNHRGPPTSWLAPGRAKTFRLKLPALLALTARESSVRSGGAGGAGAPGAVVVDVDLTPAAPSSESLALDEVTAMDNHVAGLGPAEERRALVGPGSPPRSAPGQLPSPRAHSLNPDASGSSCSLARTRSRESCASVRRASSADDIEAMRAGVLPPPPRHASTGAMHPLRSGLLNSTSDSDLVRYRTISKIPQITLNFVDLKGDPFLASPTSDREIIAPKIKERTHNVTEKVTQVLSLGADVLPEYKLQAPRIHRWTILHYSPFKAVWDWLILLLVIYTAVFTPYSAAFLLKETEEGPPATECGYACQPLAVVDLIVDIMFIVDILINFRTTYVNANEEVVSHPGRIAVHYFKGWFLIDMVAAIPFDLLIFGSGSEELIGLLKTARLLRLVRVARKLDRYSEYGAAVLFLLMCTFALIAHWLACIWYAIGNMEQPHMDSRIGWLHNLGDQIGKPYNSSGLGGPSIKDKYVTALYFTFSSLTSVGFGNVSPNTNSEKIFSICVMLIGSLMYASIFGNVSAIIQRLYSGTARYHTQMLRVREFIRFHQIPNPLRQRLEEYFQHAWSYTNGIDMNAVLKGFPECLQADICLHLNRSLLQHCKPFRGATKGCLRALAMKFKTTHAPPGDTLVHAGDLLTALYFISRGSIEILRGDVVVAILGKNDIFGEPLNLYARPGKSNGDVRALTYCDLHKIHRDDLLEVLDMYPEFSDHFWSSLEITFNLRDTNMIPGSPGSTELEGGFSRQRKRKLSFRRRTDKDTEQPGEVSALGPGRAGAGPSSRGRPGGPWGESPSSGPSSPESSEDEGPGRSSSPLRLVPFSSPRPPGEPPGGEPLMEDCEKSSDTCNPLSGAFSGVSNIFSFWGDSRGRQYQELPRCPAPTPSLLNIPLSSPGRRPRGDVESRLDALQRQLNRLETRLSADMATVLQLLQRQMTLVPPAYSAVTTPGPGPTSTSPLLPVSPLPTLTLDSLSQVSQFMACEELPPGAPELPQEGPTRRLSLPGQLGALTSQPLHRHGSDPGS

Compound: O=C(CCN1CCN(C(=O)OCc2cc(Cl)cc(Cl)c2)CC1)c1ccc2[nH]c(=O)oc2c1
bioavailability [1]: 43 to 83% | solubility thermodynamic [2]: 10 to 11 µg/mL (≈ 20.9 to 23 µM) | IC50 [3]: 2700 nM | Drug absorption [4]: 81%

Compound: O=C(CCCc1c[nH]nn1)NC1CCN(C(=O)OCc2ccc(Cl)cc2Cl)CC1
Drug absorption [4]: 43%

Compound: O=C(CCc1c[nH]nn1)NC1CCN(C(=O)OCc2cc(Cl)cc(Cl)c2)CC1
microsomal CLint at 1 µM [6]: 75 µL/min/mg

Compound: O=C(NCCN1CCN(C(=O)OCc2cc(Cl)cc(Cl)c2)CC1)c1c[nH]c(=O)o1
solubility thermodynamic [2]: 60 µg/mL (≈ 135 µM) | IC50 (Autotaxin [5]): 370 nM | Drug absorption [4]: 35%

Compound: CN(CCC1CCN(C(=O)OCc2cc(Cl)cc(Cl)c2)CC1)C(=O)c1c[nH]c(=O)o1
microsomal CLint at 1 µM [6]: 235 µL/min/mg | fraction unbound at 5 µM [7]: 0.005 | half-life [9]: 288 min | clearance [10]: 12 mL/min/kg | Vd [11]: 2.2 L/kg | AUC (Rattus norvegicus [12]): 25 µM·h | Cmax [13]: 3.4 µM | Tmax [14]: 2.5 h | bioavailability [15]: 80%

Compound: O=C(CCCc1c[nH]nn1)NC1CCN(C(=O)OCc2cc(F)cc(Cl)c2)CC1
Drug absorption [4]: 35%

Compound: CN(C(=O)CCCc1c[nH]nn1)C1CCN(C(=O)OCc2cc(Cl)cc(Cl)c2)CC1
Drug absorption [4]: 89%

Compound: O=C(CCN1CCN(C(=O)OCC2CCCCC2)CC1)c1ccc2[nH]c(=O)oc2c1
IC50 (Autotaxin [5]): 240 nM

Compound: Cn1cc(CCCC(=O)NC2CCN(C(=O)OCc3cc(Cl)cc(Cl)c3)CC2)nn1
IC50 (Autotaxin [5]): 1370 nM

More lines, main results first:

IC50 (Autotaxin [5]): 3.1 nM | Drug absorption [4]: 43% | microsomal CLint at 1 µM [6]: 104 µL/min/mg | fraction unbound at 5 µM [7]: 0.026 | half-life [9]: 318 min | clearance [10]: 16 mL/min/kg | Vd [11]: 2.5 L/kg | AUC (Rattus norvegicus [12]): 17 µM·h | Cmax [13]: 2.85 µM | Tmax [14]: 1.3 h | bioavailability [15]: 68% | IC50 (Autotaxin [16]): 9 nM | IC50 (Rattus norvegicus [21]): 20 nM | IC50 (Rattus norvegicus [22]): 20 nM | IC50 (Rattus norvegicus [23]): 20 nM | IC50 (Rattus norvegicus [24]): 20 nM | fraction unbound at 5 µM [25]: 0.04 | microsomal CLint at 1 µM [26]: 59 µL/min/mg | solubility thermodynamic [27]: 126 µg/mL (≈ 286 µM)
Compound: O=C(CCCc1c[nH]nn1)NC1CCN(C(=O)OCc2cc(Cl)cc(Cl)c2)CC1
IC50 [8]: 20.9 µM | inhibition in vivo at 0.3 mg/kg (Rattus norvegicus [17]): 70 to 80% | inhibition in vivo at 0.3 mg/kg (Rattus norvegicus [18]): 70 to 80% | inhibition in vivo at 0.3 mg/kg (Rattus norvegicus [19]): 70 to 80% | inhibition in vivo at 0.3 mg/kg (Rattus norvegicus [20]): 70 to 80%

IC50 (Autotaxin [5]): 39 nM | Drug absorption [4]: 35%
Compound: O=C(CCCc1c[nH]nn1)NC1CCN(C(=O)OCc2ccc(C(F)(F)F)cc2)CC1

solubility thermodynamic [2]: 80 µg/mL (≈ 181 µM) | IC50 (Autotaxin [5]): 86 nM | Drug absorption [4]: 68%
Compound: O=C(NCCC1CCN(C(=O)OCc2cc(Cl)cc(Cl)c2)CC1)c1c[nH]c(=O)o1

IC50 (Autotaxin [5]): 7.7 nM | Drug absorption [4]: 21%
Compound: N#Cc1cc(Cl)cc(COC(=O)N2CCC(NC(=O)CCCc3c[nH]nn3)CC2)c1

IC50 (Autotaxin [5]): 150 nM | Drug absorption [4]: 97% | microsomal CLint at 1 µM [6]: 51 µL/min/mg
Compound: CN(CCC1CCN(C(=O)OCc2cc(Cl)cc(Cl)c2)CC1)C(=O)c1c[nH]nn1
IC50 [8]: 8.6 µM

IC50 (Autotaxin [5]): 3.9 nM
Compound: O=C(OCc1cc(Cl)cc(Cl)c1)N1CC(N2CCN(C(=O)c3ccc4[nH]c(=O)oc4c3)CC2)C1

IC50 (Autotaxin [5]): 170 nM
Compound: O=C(CCN1CCN(C(=O)OCC2CCCC2)CC1)c1ccc2[nH]c(=O)oc2c1

IC50 (Autotaxin [5]): 8 nM
Compound: O=C(NCC1(O)CCN(C(=O)OCc2cc(Cl)cc(Cl)c2)CC1)c1ccc2[nH]c(=O)oc2c1

IC50 (Autotaxin [5]): 130 nM
Compound: O=C(CCN1CCN(C(=O)OCc2ccccc2)CC1)c1ccc2[nH]c(=O)oc2c1

IC50 (Autotaxin [5]): 10 nM
Compound: O=C(NCCC1CN(C(=O)OCc2cc(Cl)cc(Cl)c2)CCO1)c1ccc2[nH]c(=O)oc2c1 (racemic)

IC50 (Autotaxin [5]): 18 nM
Compound: O=C(OCc1cc(Cl)cc(Cl)c1)N1CCC(N2CCN(C(=O)c3ccc4[nH]c(=O)oc4c3)CC2)C1 (racemic)
